Compound activity as filed in PubChem.
Shown are actives, neighbours in structure and some others; about 2.6% of the full set was active somewhere.
UCH37 inh: inhibitors of human deubiquitinating enzyme UCH37; purified proteasome/UCH37, Ub-AMC cleavage fluorescence; 0.33% of 330,000 active; Q9Y5K5; inhibition, % (no concentration beside the values);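 active = mean inhibition over replicate wells above about 20%, limit read from the data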
Target sequence (Q9Y5K5 whole entry, looked up): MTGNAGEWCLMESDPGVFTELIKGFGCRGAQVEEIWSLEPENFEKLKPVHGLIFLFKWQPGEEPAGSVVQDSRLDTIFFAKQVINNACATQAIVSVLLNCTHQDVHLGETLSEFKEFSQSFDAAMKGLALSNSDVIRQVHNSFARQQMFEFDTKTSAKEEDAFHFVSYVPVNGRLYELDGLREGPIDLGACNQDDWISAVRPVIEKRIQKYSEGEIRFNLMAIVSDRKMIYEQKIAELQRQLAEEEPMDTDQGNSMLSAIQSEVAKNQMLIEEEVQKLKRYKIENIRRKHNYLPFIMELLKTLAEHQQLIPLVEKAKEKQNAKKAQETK
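Signal – fluorescence, ex 355 nm, em 460 nm · System – Proteasome-bound UCH37 · Input – 0.15 nM proteasome as dispensed · Timing – 30 min preincubation with enzyme, 25 min cleavage at room temperature · Read-out basis – percent inhibition of cleavage signal versus uninhibited and no-proteasome wells · Medium – Tris-HCl pH 7.4 with ATP-MgCl2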
SENP6 inh: inhibitors of human SENP6 protease | Q9GZR1 | Recombinant SENP6 catalytic domain, aminoluciferin luminescence | inhibition, % at 10 µM | 1.8% of 330,000 active | AID 2599;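 active = inhibition above about 50% at the single tested dose, limit read from the data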
SENP8 block-1: SENP8 (human) protease inhibition; inhibition, % at 20 µM; 0.64% of 360,000 active; Q96LD8; AID 602440; recombinant SENP8, Nedd8 substrate fluorescence; in the data active = inhibition mostly above about 40%, no sharp cut-off; inactive = mostly below about 27%
Target sequence (Q96LD8 whole entry, looked up): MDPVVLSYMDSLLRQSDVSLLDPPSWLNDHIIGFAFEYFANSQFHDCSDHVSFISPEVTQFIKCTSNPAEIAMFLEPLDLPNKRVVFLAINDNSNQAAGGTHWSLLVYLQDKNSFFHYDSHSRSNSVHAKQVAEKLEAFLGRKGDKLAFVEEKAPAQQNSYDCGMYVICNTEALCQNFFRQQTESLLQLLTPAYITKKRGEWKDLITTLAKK
SENP1 inh: SENP1 (human) catalytic domain inhibition; Q9P0U3; recombinant SENP1 catalytic domain, CyPet-SUMO1-YPet FRET cleavage; inhibition, % at 10 µM; 0.21% of 360,000 active; AID 624204;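 active = inhibition at least 30% at 10 µM, raw YFP signal under a set limit, fluorescence ratio 0.5 to 1.5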
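system = hSENP1 catalytic domain, recombinant | reagent = SFCypet-SUMO1-SFYpet substrate at 25 nM | doses = one dose per compound, 10 µM, 0.5% DMSO | incubation = enzyme reaction for 50 min at room temperature, dark | measured by = FRET, CFP and YFP emission | controls = no-enzyme low, enzyme-DMSO high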
SENP8 block-2: blocks the human protease SENP8. 1.2% of 330,000 active. inhibition, % at 10 µM. purified SENP8, Z-RLRGG-aminoluciferin cleavage, luminescence. AID 2540. Q96LD8; in the data active = inhibition above about 50%
SENP7 inh: blocks the human protease SENP7; Q9BQF6; recombinant SENP7, Z-RLRGG-aminoluciferin luminescence, 40 min; inhibition, % at 5 µM; 1.5% of 330,000 active; AID 434973;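 active = inhibition above about 50% at the single test dose, limit read from the data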
SENP8 conf: confirmation of human SENP8 protease inhibitors; inhibition, % at 12.5 µM; 40% of 6,200 active; shares compounds with SENP7 inh; Recombinant SENP8, Z-RLRGG-aminoluciferin luminescence, 60 min;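 active = mean inhibition across replicates above about 50%, limit read from the data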
SENP6 conf: confirmation of human SENP6 protease inhibitors. shares compounds with SENP7 inh. recombinant SENP6, Z-RLRGG-aminoluciferin luminescence. inhibition, % at 12.5 µM. 58% of 6,200 active. AID 488915
SENP7 conf: confirmation of human SENP7 protease inhibitors | recombinant SENP7, Z-RLRGG-aminoluciferin luminescence, 40 min | shares compounds with SENP7 inh | inhibition, % at 12.5 µM | 69% of 6,200 active
Casp3 SENP sel: selectivity test for SENP inhibitors: human caspase-3 inhibition. inhibition, % at 12.5 µM. 60% of 6,200 active. purified caspase-3, Z-DEVD-aminoluciferin luminescence, 60 min. AID 488918. shares compounds with SENP7 inh;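 active = mean inhibition above about 50%, limit read from the data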
Target sequence (P42574 28-227 limits assumed): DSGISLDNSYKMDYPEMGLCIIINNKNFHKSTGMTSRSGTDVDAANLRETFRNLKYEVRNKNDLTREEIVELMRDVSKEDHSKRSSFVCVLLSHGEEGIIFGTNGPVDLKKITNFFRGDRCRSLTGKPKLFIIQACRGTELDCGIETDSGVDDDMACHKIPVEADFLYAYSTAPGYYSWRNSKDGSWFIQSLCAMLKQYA
SENP luc ctr: interferes with luciferase luminescence in SENP counter-screen. shares compounds with SENP7 inh. Pre-incubated SENP8/Z-RLRGG-aminoluciferin, luciferase luminescence interference. inhibition, % at 12.5 µM. 39% of 6,200 active. AID 488919;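 active = mean inhibition above about 50% when retested at one dose, limit read from the data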
Large screens that a line does not name were inactive (follow-up assays come after a bar, where shown).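 The calls were made as follows, unless noted: active = mean inhibition above about 50% in the one-dose retest (limit read from the data); inactive = the rest.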

COc1ccc(OC)c(-n2nnnc2SCC(=O)Nc2ccc3c(c2)OCCO3)c1	none
Cc1ccc(NC(=S)NN=C2CCCc3c(C)cc(C)cc32)cc1	none (no result: SENP6 inh, SENP8 block-1, SENP1 inh, SENP8 block-2, SENP7 inh)
COc1ccc(NC(=O)c2csc3c2CCCC3)cc1	SENP7 inh 50.2 | SENP8 conf inactive | SENP6 conf inactive | SENP7 conf 75.0 | Casp3 SENP sel inactive | SENP luc ctr inactive
O=C(O/N=C1/CCCc2occc21)c1ccc(Cl)cc1Cl	SENP6 inh 67, SENP8 block-2 55, SENP7 inh 73 (no result: UCH37 inh) | SENP8 conf inactive | SENP6 conf inactive | SENP7 conf inactive | Casp3 SENP sel 53 | SENP luc ctr inactive
CC(C)(C)C(=O)Nc1sc(-c2ccccc2)cc1C(=O)O	SENP6 inh 57.9 | SENP8 conf inactive | SENP6 conf inactive | SENP7 conf 70.4 | Casp3 SENP sel inactive | SENP luc ctr 51.6
COc1nc(C)ccc1-c1noc(-c2cccs2)n1	SENP6 inh 62, SENP7 inh 70 | SENP8 conf inactive | SENP6 conf inactive | SENP7 conf 84 | Casp3 SENP sel inactive | SENP luc ctr inactive
O=C(O)c1ccc(C=NNC(=O)c2cc3ccccc3cc2O)cc1	none (no result: SENP6 inh, SENP8 block-1, SENP1 inh, SENP8 block-2, SENP7 inh)
Cc1ccc(NC(=O)N2CCc3ccccc32)cc1	SENP6 inh 86, SENP8 block-2 89, SENP7 inh 94 | SENP8 conf 91 | SENP6 conf 94 | SENP7 conf 101 | Casp3 SENP sel 94 | SENP luc ctr 94
COc1ccc(-c2cc(-c3ccccc3)no2)cc1	SENP6 inh 97, SENP8 block-2 92, SENP7 inh 100 | SENP8 conf inactive | SENP6 conf 81 | SENP7 conf 86 | Casp3 SENP sel 76 | SENP luc ctr inactive
O=C1c2ccccc2NC(c2cnc3ccccc3n2)N1O (stereo not drawn)	SENP6 inh 72 | SENP8 conf inactive | SENP6 conf inactive | SENP7 conf inactive | Casp3 SENP sel inactive | SENP luc ctr inactive
O=C(NN=Cc1cccc([N+](=O)[O-])c1)c1ccc2c(c1)OCCO2	none (no result: SENP6 inh, SENP8 block-1, SENP1 inh, SENP8 block-2, SENP7 inh)
COC(=O)CSc1nc(C)cc(C(F)(F)F)c1C#N	none
O=C(O)COc1ccccc1C=NNC(=O)CSc1nnc(-c2ccc(Cl)cc2)n1C1CCCCC1	none (no result: SENP6 inh, SENP8 block-1, SENP1 inh, SENP8 block-2, SENP7 inh)
Cc1ccccc1-c1noc(-c2cccs2)n1	SENP6 inh 86, SENP8 block-2 78, SENP7 inh 85 | SENP8 conf inactive | SENP6 conf 84 | SENP7 conf 94 | Casp3 SENP sel 61 | SENP luc ctr inactive
N/C(=N\OC(=O)c1ccoc1)c1ccc(Br)cc1	SENP6 inh 93, SENP8 block-2 84, SENP7 inh 91 | SENP8 conf 76 | SENP6 conf 71 | SENP7 conf 94 | Casp3 SENP sel 75 | SENP luc ctr 70
c1ccc(-c2ccc(C(c3ccccc3)n3ccnc3)cc2)cc1 (stereo not drawn)	none (no result: SENP6 inh, SENP8 block-2, SENP7 inh)
Cc1ccc(S(=O)(=O)NN=Cc2cc([N+](=O)[O-])ccc2Cl)cc1	none (no result: SENP6 inh, SENP8 block-1, SENP1 inh, SENP8 block-2, SENP7 inh)
CCC1CC(C(C)=NNC(N)=O)OC1=O (stereo not drawn)	none (no result: SENP6 inh, SENP8 block-1, SENP1 inh, SENP8 block-2, SENP7 inh)
CCCC(=O)Nc1cccc(-c2nc3ccccc3o2)c1	none
Cc1sc(NN=Cc2cccnc2)nc1-c1ccccc1	none (no result: SENP6 inh, SENP8 block-1, SENP1 inh, SENP8 block-2, SENP7 inh)
CC1CCc2nc(NC(=O)C3COc4ccccc4O3)sc2C1 (stereo not drawn)	SENP6 inh 75 | SENP8 conf 72 | SENP6 conf 72 | SENP7 conf 91 | Casp3 SENP sel 59 | SENP luc ctr inactive
COc1ccc(-c2noc(-c3ccccc3-c3ccccc3)n2)cc1	none
Cc1cc(C)n(CCC(=O)NN=Cc2cccc([N+](=O)[O-])c2)n1	none (no result: SENP6 inh, SENP8 block-1, SENP1 inh, SENP8 block-2, SENP7 inh)
CC(C)c1ccc(OCc2nc(-c3ccccn3)no2)c(Br)c1	SENP6 inh 85.3, SENP8 block-2 67.0, SENP7 inh 68.5 | SENP8 conf 74.0 | SENP6 conf 82.2 | SENP7 conf 93.4 | Casp3 SENP sel 63.1 | SENP luc ctr 70.4
N/C(=N\OC(=O)c1cccc(Br)c1)c1ccccc1	SENP6 inh 72, SENP8 block-2 67, SENP7 inh 86 | SENP8 conf 67 | SENP6 conf 73 | SENP7 conf 97 | Casp3 SENP sel 82 | SENP luc ctr inactive
O=C(Cn1cc(SCc2ccc(Cl)cc2)c2ccccc21)N1CCOCC1	SENP6 inh 67 | SENP8 conf inactive | SENP6 conf 65 | SENP7 conf 82 | Casp3 SENP sel inactive | SENP luc ctr inactive
C/C(=N/N=C/c1ccc(N(C)C)cc1)c1ccccc1	SENP6 inh 96.8, SENP8 block-2 97.7, SENP7 inh 101.2 (no result: UCH37 inh) | SENP8 conf inactive | SENP6 conf 80.3 | SENP7 conf 101.2 | Casp3 SENP sel 67.2 | SENP luc ctr inactive
O=C1C2C3C=CC(C4CC34)C2C(=O)N1N=Cc1cccs1 (stereo not drawn)	none (no result: SENP6 inh, SENP8 block-1, SENP1 inh, SENP8 block-2, SENP7 inh)
O=C(Nc1ccc(-c2noc(-c3cccs3)n2)cc1)c1cccnc1	SENP7 inh 55 | SENP8 conf inactive | SENP6 conf inactive | SENP7 conf 68 | Casp3 SENP sel inactive | SENP luc ctr inactive
Cc1c(C(=O)Oc2ccc(-c3cnc4ccccc4n3)cc2)cccc1[N+](=O)[O-]	none
O=C(Nc1nc2ccc(Cl)cc2s1)c1ccco1	SENP6 inh 86, SENP8 block-2 81, SENP7 inh 89 | SENP8 conf inactive | SENP6 conf 80 | SENP7 conf 59 | Casp3 SENP sel 86 | SENP luc ctr inactive
CC(C)(C)c1ccc(C=NNC(=O)c2ccccn2)cc1	none (no result: SENP6 inh, SENP8 block-1, SENP1 inh, SENP8 block-2, SENP7 inh)
Cc1ccccc1-c1nc2ccccc2c(=O)n1N=Cc1ccc([N+](=O)[O-])cc1	none (no result: SENP6 inh, SENP8 block-1, SENP1 inh, SENP8 block-2, SENP7 inh)
CCOc1ccc(C(=O)Nc2ccc3c(c2)OCCO3)cc1	SENP6 inh 83.8, SENP8 block-2 71.2, SENP7 inh 86.3 | SENP8 conf inactive | SENP6 conf 77.3 | SENP7 conf 95.1 | Casp3 SENP sel 87.2 | SENP luc ctr 69.4
O=C(O)c1ccc2c3n(nc2c1)-c1ccc(Cl)cc1CO3	SENP6 inh 98, SENP8 block-2 94, SENP7 inh 94 (no result: SENP8 block-1, SENP1 inh) | SENP8 conf 98 | SENP6 conf 99 | SENP7 conf 103 | Casp3 SENP sel 98 | SENP luc ctr 96
O=C(Nc1ccc(F)c(Cl)c1)c1ccc2c(=O)n3c(nc2c1)CCCCC3	SENP6 inh 76, SENP7 inh 69 | SENP8 conf inactive | SENP6 conf 60 | SENP7 conf 91 | Casp3 SENP sel 62 | SENP luc ctr inactive
C=CCn1c(=C(C#N)c2nc3ccccc3n2C)sc(=Cc2cc(OC)c(OC)c(OC)c2)c1=O	none (no result: SENP6 inh, SENP8 block-1, SENP1 inh, SENP8 block-2, SENP7 inh)
